{"source": "ChEMBL document CHEMBL1155279", "about": "“1,5-Diaryl-2-ethyl pyrrole derivatives as antimycobacterial agents: design, synthesis, and microbiological evaluation” (Eur J Med Chem, 2009)"}
{"system": "Mycobacterium tuberculosis", "experiment": "Antimycobacterial activity against rifampicin-resistant Mycobacterium tuberculosis ATCC 35838 by twofold agar dilution method", "assay_type": "functional", "procedure,_shortened": "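Twofold agar dilution in Middlebrook 7H11 agar with 10% OADC (oleic acid, albumin, dextrose). Compounds dissolved in DMSO at 5 mg/mL (one in ethanol at 6 mg/mL), stock, stored cold. MIC determined for each strain. Strains: M. tuberculosis CIP 103471, H37Rv ATCC 27294, rifampicin-resistant ATCC 35838, M. avium CIP 103317.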", "units": {"MIC": "µg/mL"}}
{"molecule": "CN[C@@H]1[C@H](O[C@H]2[C@H](O[C@H]3[C@H](O)[C@@H](O)[C@H](N=C(N)N)[C@@H](O)[C@@H]3N=C(N)N)O[C@@H](C)[C@]2(O)C=O)O[C@@H](CO)[C@H](O)[C@H]1O", "note": "[STREPTOMYCIN]", "MIC": 0.5}
{"molecule": "CCc1c(CN2CCSCC2)cc(-c2ccc(F)cc2)n1-c1ccccc1F", "MIC": 2}
{"molecule": "CCc1c(CN2CCSCC2)cc(-c2ccccc2)n1-c1ccccc1", "MIC": 4}
{"molecule": "CCc1c(CN2CCSCC2)cc(-c2ccccc2)n1-c1ccc(F)cc1", "MIC": 4}
{"molecule": "CO[C@H]1/C=C/O[C@@]2(C)Oc3c(C)c(O)c4c(O)c(c(/C=N/N5CCN(C)CC5)c(O)c4c3C2=O)NC(=O)/C(C)=C\\C=C\\[C@H](C)[C@H](O)[C@@H](C)[C@@H](O)[C@@H](C)[C@H](OC(C)=O)[C@@H]1C", "note": "[RIFAMPIN]", "MIC": "> 100"}
{"molecule": "CCc1c(CN2CCSCC2)cc(-c2ccccc2F)n1-c1ccccc1F", "MIC": 8}
{"molecule": "CCc1c(CN2CCN(C)CC2)cc(-c2ccc(Cl)cc2)n1-c1ccc(Cl)cc1", "MIC": 4}
{"molecule": "CCc1c(CN2CCSCC2)cc(-c2ccc(C)cc2)n1-c1ccc(F)cc1", "MIC": 0.25}
{"molecule": "CCc1c(CN2CCSCC2)cc(-c2ccc(F)cc2)n1-c1ccccc1", "MIC": 1}
